# Measured values as given in PMC12443483 (Journal of the American Chemical Society, 2025).
# Values joined by “and” are separate entries in the source; they are usually repeats but may differ in a detail not shown here. Identical values can stand only once.
# Legend:
# [1] = Polarity sensitivity: emission across solvents with varying dielectric constants; assay type: physicochemical; conditions: for Emission wavelength range (solvatochromism): depending on solvent polarity; for Polarity sensitivity: λem versus solvent dielectric constant
# [2] = Photophysical characterization by absorption and fluorescence spectroscopy; assay type: physicochemical; conditions: for Absorbance λabs (maximum absorption wavelength) / Emission λem (maximum emission wavelength) / ε (molar absorption coefficient at maximum absorption wavelength): 25 μM probe in CH3CN/PBS pH 7.4; for Stokes Shift: difference between λabs and λem, CH3CN/PBS pH 7.4
# Outline: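 Probe at 25 μM final in CH3CN/PBS (50:50 v/v), pH 7.4. Absorption and emission spectra were recorded, with excitation at each probe's absorption maximum. ε was taken at the absorption maximum, and Stokes shift as the absorption–emission maximum difference. Quantum yield (error limit ±5) was measured in this mixture and also in CH3CN.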
# [3] = Viscosity sensitivity: fluorescence in ethylene glycol/glycerol mixtures; assay type: physicochemical; conditions: EG/G mixtures 16 to 851 cP; for Viscosity sensitivity χ2: second-order polynomial regression, 25 μM probe
# Outline: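 Fluorescence was measured in ethylene glycol/glycerol mixtures spanning 16–851 cP; the two solvents were chosen for closely matched dielectric constants, to minimise polarity effects. χ2 was derived from second-order polynomial regression of intensity against viscosity.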
# αS/Tau0N4R condensates = assay: CLSM staining of αS/tau condensates relative to αS fibrils; conditions: 80 μM αS / 40 μM tau, LLPS buffer
# αS/pLK condensates = assay: CLSM staining of αS/pLK LLPS condensates relative to αS fibrils; conditions: αS 100 μM / pLK 0.25 mg/mL, LLPS buffer
# Outline: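 Condensates of αS (100 μM) and poly-L-lysine (0.25 mg/mL), doped with 5% Acd-labelled αS (position 94) and 5% FITC-poly-L-lysine, stained and imaged by confocal microscopy. Channels: Acd 430–480 nm (Ex 405 nm); FITC 500–540 nm; probe Ex 561 nm, Em 570–620 or 630–680 nm. Probe intensity in condensates was divided by that with αS fibrils. Buffer: HEPES/NaCl/TCEP pH 7.4 with 15% PEG-8000, room temperature. SD of >3 measurements.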
# αS = αS (Homo sapiens, UniProt P37840); assay: Monitoring αS aggregation over prolonged agitation; assay type: biochemical; conditions: PBS buffer, 37 °C; for Detection of early αS aggregation species (misfolding, oligomers/protofibrils): 0–40 hours
# PDD-derived AFs = PDD-derived AFs (Homo sapiens, UniProt P37840); assay: Fluorescence with amplified fibrils; assay type: binding; conditions: 1 μM probe, 1 μM AFs, average of three PDD patients
# Outline: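 Probe (1 μM) was mixed with amplified fibrils (1 μM) or brain lysates from three PDD patients, and the averages are shown. Ex/Em was set per probe: 463/580 or 484/620 nm, with ThT reference at 450/482 nm. Fold change is after subtracting free probe fluorescence in PBS. Error bars are SD of 3 measurements.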
# tau fibrils = assay: Amyloid selectivity: turn-on with αS fibrils relative to tau fibrils; assay type: binding; conditions: 1 μM probe
# αS fibrils [4] = target: T1, αS fibrils (Homo sapiens, UniProt P37840); assay: Binding affinity; conditions: for Kd: read-out: Dissociation constant (Kd), probe 10 nM–10 μM with 100 μM αS fibrils
# αS monomer = αS monomer (Homo sapiens, UniProt P37840); assay: Fluorescence with TMAO-induced αS misfolding/oligomers; assay type: biochemical
# Outline: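 Monomeric αS (50 μM) was exposed to trimethylamine N-oxide at 2, 4 or 6 M to induce misfolding or oligomers, then probe fluorescence was read. Fold change is relative to free probe in Tris buffer containing the same TMAO concentration.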
# [5] = Temperature dependence of fluorescence in methanol/glycerol mixtures; assay type: physicochemical
# Outline: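 Fluorescence of 25 μM probe was measured in methanol/glycerol mixtures of varying viscosity at 25 and 42 °C. Fluorescence fold change was plotted against viscosity.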
# αS fibrils [6] = target: T1, αS fibrils; assay: Competition binding studies with ThT, Ex6 and BF2846 on αS fibrils; conditions: for Competition with ThT: some ThT emission remained at saturating concentrations
# αS fibrils [7] = target: T1, αS fibrils; assay: Turn-on fluorescence upon binding to αS fibrils; conditions: for Brightness increase upon binding to αS fibrils / Emission wavelength upon binding to αS fibrils: 10 μM probe, 50 μM αS fibrils; for Fluorescence lifetime (τ) upon binding to αS fibrils: bound to αS fibrils
# Outline: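 Emission spectra of 10 μM probe were recorded with 50 μM αS monomer or fibrils. Samples were also photographed under a 365 nm hand-held UV lamp.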
# αS fibrils [8] = target: T1, αS fibrils; assay: Concentration-dependent binding λem and local dielectric constant on αS fibrils; conditions: for Dielectric constant of local environment of probe bound to αS fibrils: calculated from fits of λem in solvents, 581 nm for 3c, 617 nm for 4a
# Aβ1–42 fibrils = assay: Amyloid selectivity: turn-on with αS fibrils relative to Aβ1–42 fibrils; assay type: binding; conditions: 1 μM probe
# Tau0N4R condensates [9] = assay: CLSM staining of Tau0N4R condensates with and without αS; conditions: 40 μM Tau0N4R with or without 80 μM αS
# Outline: (§1)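 Confocal imaging of 40 μM Tau0N4R condensates, with or without 80 μM αS, doped with 5% AF488-labelled Tau0N4R. Buffer: 20 mM HEPES, 150 mM NaCl, 1 mM TCEP, pH 7.4, 15% PEG-8000, room temperature. Probe read at Ex 561 nm, Em 630–680 nm; AF488-tau at Ex 488 nm, Em 500–540 nm. Error bars are SD of >3 measurements.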
# Tau0N4R condensates [10] = target: Tau0N4R condensates (Homo sapiens, UniProt P10636); assay: as above; conditions: 40 μM Tau0N4R without αS, 630–680 nm channel
# Sequence of Tau0N4R condensates (Homo sapiens, UniProt P10636) (P10636 2-383 isoform P10636-6): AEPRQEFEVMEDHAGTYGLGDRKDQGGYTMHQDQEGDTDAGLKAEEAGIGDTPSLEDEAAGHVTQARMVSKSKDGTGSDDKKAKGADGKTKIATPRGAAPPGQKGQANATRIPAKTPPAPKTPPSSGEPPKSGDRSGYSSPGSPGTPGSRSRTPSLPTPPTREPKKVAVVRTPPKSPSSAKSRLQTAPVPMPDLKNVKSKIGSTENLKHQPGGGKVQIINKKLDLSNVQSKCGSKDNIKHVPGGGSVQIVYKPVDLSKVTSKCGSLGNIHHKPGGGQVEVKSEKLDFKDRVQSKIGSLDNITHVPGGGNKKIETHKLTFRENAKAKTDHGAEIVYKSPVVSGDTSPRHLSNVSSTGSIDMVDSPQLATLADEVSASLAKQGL
# Outline: as §1
# [11] = 2 M TMAO, 50 μM αS monomer, 10 μM probe
# [12] = 4 M TMAO, 50 μM αS monomer, 10 μM probe
# [13] = 6 M TMAO, 50 μM αS monomer, 10 μM probe
SMILES,Emission wavelength range (solvatochromism) [1],Polarity sensitivity [1],Absorbance λabs (maximum absorption wavelength) [2] [nm],Emission λem (maximum emission wavelength) [2] [nm],ε (molar absorption coefficient at maximum absorption wavelength) [2] [M⁻¹ cm⁻¹],"Fluorescence QY ([2]; CH3CN/PBS pH 7.4, 25 μM) [%]",Stokes Shift [2] [nm],Fluorescence QY ([2]; in CH3CN),Fluorescence intensity change with viscosity [3],Viscosity sensitivity χ2 [3],Fluorescence with PDD-derived AFs compared to unamplified lysate (PDD-derived AFs),Kd (αS fibrils [4]) [nM],λem with αS/TMAO (αS monomer; 4 M TMAO) [nm],λem with αS/TMAO (αS monomer; 6 M TMAO) [nm],Fluorescence change between 25 °C and 42 °C [5] [fold],Displacement of probe fluorescence by BF2846 (Site B binder) (αS fibrils [6]),Staining: probe intensity ratio αS/Tau condensates to αS fibrils (αS/Tau0N4R condensates) [fold],Staining efficiency: probe intensity ratio αS/pLK condensates to αS fibrils (αS/pLK condensates) [fold],"Detection of early αS aggregation species (misfolding, oligomers/protofibrils) (αS)",Turn-on for αS fibrils relative to tau fibrils (tau fibrils) [fold],further results
"Cc1ccc2c(c1)sc(-c1ccc(N(C)C)cc1)[n+]2C [ThT, Thioflavin-T, reference compound]",,,,,,,,,,,failed to distinguish AFs from lysate,,,,,,0.34,0.15,only tracking mature fibrils,,
Cc1c(C)n2c(/C=C/C=C/c3ccc(N(C)C)cc3)c(C)c(=O)n2c1=O [4a],486–640 nm,~ 31.5,436,640,36700,0.6,204,13.5%,around 3 fold,,2.6 fold,420 ± 250,606,601,,not affected,1.12,1.11,,11,Affinity relative to 3c (αS fibrils [4]; Kd ratio 3c/4a): 3.5 times; λem with αS/TMAO (αS monomer; 2 M TMAO): 604 nm; Sensitivity (turn-on) relative to 3c (αS monomer; [11]): 2.2 fold; Sensitivity (turn-on) relative to ThT (αS monomer; [11]): 3.1 fold; Sensitivity (turn-on) relative to 3c (αS monomer; [12]): 2.9 fold; Sensitivity (turn-on) relative to ThT (αS monomer; [12]): 5.2 fold; Turn-on relative to 2a (so in the source) (αS monomer; [13]): 1.2 fold; Turn-on relative to ThT (αS monomer; [13]): 1.5 fold; Fluorescence in αS-containing tau condensates compared to tau-only condensates (Tau0N4R condensates [9]): 3.8 fold; Staining of tau-only condensates (Tau0N4R condensates [10]): minimal staining; λem shift ([1]; across solvents with dielectric constants from 2.38 to 8.93): 64 nm; Displacement of probe fluorescence by Ex6 (Site A binder) (αS fibrils [6]): not affected; Competition with ThT (αS fibrils [6]): competed with the promiscuous binder ThT; Brightness increase upon binding to αS fibrils (αS fibrils [7]): 383 fold; Emission wavelength upon binding to αS fibrils (αS fibrils [7]): 620 nm; Fluorescence lifetime (τ) upon binding to αS fibrils (αS fibrils [7]): 1.27 ns; λem as probe concentration increased (αS fibrils [8]; bound to αS fibrils): 617 to 618 nm; Dielectric constant of local environment of probe bound to αS fibrils (αS fibrils [8]): 27.6; Increase in fluorescence intensity within 20 hours of αS aggregation (αS; agitation): 15 fold; Turn-on for αS fibrils relative to Aβ1–42 fibrils (Aβ1–42 fibrils): 15 fold

# Second part, led by results:
Emission wavelength range (solvatochromism) [1],Polarity sensitivity [1],Absorbance λabs (maximum absorption wavelength) [2] [nm],Emission λem (maximum emission wavelength) [2] [nm],ε (molar absorption coefficient at maximum absorption wavelength) [2] [M⁻¹ cm⁻¹],"Fluorescence QY ([2]; CH3CN/PBS pH 7.4, 25 μM) [%]",Stokes Shift [2] [nm],Fluorescence QY ([2]; in CH3CN),Fluorescence intensity change with viscosity [3],Viscosity sensitivity χ2 [3],Fluorescence with PDD-derived AFs compared to unamplified lysate (PDD-derived AFs),Kd (αS fibrils [4]) [nM],λem with αS/TMAO (αS monomer; 4 M TMAO) [nm],λem with αS/TMAO (αS monomer; 6 M TMAO) [nm],Fluorescence change between 25 °C and 42 °C [5] [fold],Displacement of probe fluorescence by BF2846 (Site B binder) (αS fibrils [6]),SMILES,Staining: probe intensity ratio αS/Tau condensates to αS fibrils (αS/Tau0N4R condensates) [fold],Staining efficiency: probe intensity ratio αS/pLK condensates to αS fibrils (αS/pLK condensates) [fold],"Detection of early αS aggregation species (misfolding, oligomers/protofibrils) (αS)",Turn-on for αS fibrils relative to tau fibrils (tau fibrils) [fold],further results
486–640 nm,30.7,399,591,26400,0.5,192,2.0%,4.68 fold,0.7 ×10^−3,,,,,,,CNc1ccc(/C=C/c2c(C)c(=O)n3c(=O)c(C)c(C)n23)cc1 [3b],,,,,
,32.1,418,604,30400,0.5,186,7.3 ± 0.3% and 7.3%,3.82 fold,0.6 ×10^−3,2.4 fold,1450 ± 430,566,560,2.48,partially displaced,Cc1c(C)n2c(/C=C/c3ccc(N(C)C)cc3)c(C)c(=O)n2c1=O [3c],0.37,0.68,unable to detect changes within 20 h,2.8,Displacement of probe fluorescence by Ex6 (Site A binder) (αS fibrils [6]): not displaced; Competition with ThT (αS fibrils [6]): competed with the promiscuous binder ThT; Brightness increase upon binding to αS fibrils (αS fibrils [7]): 476 fold; Emission wavelength upon binding to αS fibrils (αS fibrils [7]): 580 nm; Fluorescence lifetime (τ) upon binding to αS fibrils (αS fibrils [7]): 2.27 ns; λem as probe concentration increased (αS fibrils [8]; bound to αS fibrils): 575 to 581 nm; λem shift as concentration increased (αS fibrils [8]; bound to αS fibrils): 6 nm; Dielectric constant of local environment of probe bound to αS fibrils (αS fibrils [8]): 35.9; Turn-on for αS fibrils relative to Aβ1–42 fibrils (Aβ1–42 fibrils): 5.2 fold
,26.7,385,583,30800,0.7,198,1.5%,5.4 fold,1.0 ×10^−3,,,,,2.14,,Cc1c(C)n2c(/C=C/c3ccc(N)cc3)c(C)c(=O)n2c1=O [3a],,,,,
